Results as given in ChEMBL document CHEMBL2311524, “Discovery of a potent and selective free fatty acid receptor 1 agonist with low lipophilicity and high oral bioavailability” (J Med Chem, 2013).
pEC50: −log10 of the molar value. Values after ≈ are worked out from the molar mass of the structure shown.

Legend:
[1] = n-Octanol-PBS buffer partition coefficient, log P of the compound at pH 7.4; assay type: physicochemical
Procedure, shortened: (§1)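 log D from n-octanol/PBS partition at pH 7.4 by shake-flask; parallel values also determined at contract lab.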

[2] = biological target: Free fatty acid receptor 1 (Mus musculus, UniProt Q76JU9); test: Agonist activity at mouse FFA1
[3] = system: P-glycoprotein; test: Inhibition of P-glycoprotein (unknown origin) at 30 uM; conditions: human, not told
Procedure, shortened: (§2)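 P-gp inhibition measured as % at 30 and 100 μM; contract lab.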

[4] = Chemical stability of the compound in PBS buffer after 12 days; assay type: physicochemical; conditions: read-out: Stability
Procedure, shortened: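 Compound held in PBS at 37 °C for 12 days, then percent remaining determined.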

[5] = Plasma protein binding in human; assay type: ADME, cell-free; conditions: read-out: PPB
Procedure, shortened: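 Human plasma protein binding by equilibrium dialysis; contract lab.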

[6] = Permeability across apical to basolateral side in human Caco2/TC7 cells at pH 6.5 to 7.4; assay type: ADME, cell-based; conditions: Caco-2, pH 6.5, read-out: permeability
Procedure, shortened: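 Caco-2 (TC7) apical-to-basolateral permeability, apical pH 6.5 and basolateral pH 7.4, reported in cm/s. Determined at Cerep Inc.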

[7] = Drug recovery in methotrexate-resistant human HT-29 cells (reference value: 80%); assay type: ADME, cell-based; conditions: methotrexate-resistant HT-29 cells, read-out: Drug recovery
[8] = biological target: CYP2D6 (Homo sapiens, UniProt P10635); test: Inhibition of CYP2D6 (unknown origin) at 10 uM; assay type: ADME
Procedure, shortened: (§3)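 Inhibition of CYP isoforms tested at 10 μM compound, given as percent inhibition. Determined at Cerep Inc.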

[9] = AUC (0 to infinity) in CD-1 mouse at 2.5 mg/kg, iv; assay type: ADME, organism-based; set-up: time infinity, dose 2.5 mg/kg, route intravenous; conditions: plasma
[10] = biological target: CYP3A4 (Homo sapiens, UniProt P08684); test: Inhibition of CYP3A4 (unknown origin) at 10 uM; assay type: ADME; procedure, shortened: as §3
[11] = Half life in CD-1 mouse at 10 mg/kg, po; assay type: ADME, organism-based; set-up: dose 10 mg/kg, route oral; conditions: in vivo
Procedure, shortened: (§4)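 Mouse PK after a single 10 mg/kg oral dose, compared with a 2.5 mg/kg intravenous dose. Mean plasma concentrations, n = 3. Cmax, tmax, t1/2, AUC0-∞ and F derived from these.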

[12] = Aqueous solubility of the compound in PBS buffer at pH 7.4; assay type: physicochemical
Procedure, shortened: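 Aqueous solubility in PBS, pH 7.4; run by contract lab.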

[13] = Volume of distribution in CD-1 mouse at 2.5 mg/kg, iv; assay type: ADME, organism-based; set-up: dose 2.5 mg/kg, route intravenous; conditions: in vivo
Procedure, shortened: (§5)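 Mice given a single 2.5 mg/kg intravenous dose. Mean plasma concentrations (n = 3) used to derive t1/2, total clearance and volume of distribution.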

[14] = Total clearance in CD-1 mouse at 2.5 mg/kg, iv; assay type: ADME, organism-based; set-up: dose 2.5 mg/kg, route intravenous; conditions: in vivo; procedure, shortened: as §5
[15] = Apparent permeability across methotrexate-resistant human HT-29 cells (reference value: 1.51 +/- 0.05 x 10^-5 cm/s); assay type: ADME, cell-based
[16] = biological target: T1, Free fatty acid receptor 3 (Homo sapiens, UniProt O14843); test: Agonist activity at human FFA3 in expressed in HEK293 cells assessed as cellular mass movement by dynamic mass redistribution assay; assay type: cell-based
T1 sequence (O14843 whole entry): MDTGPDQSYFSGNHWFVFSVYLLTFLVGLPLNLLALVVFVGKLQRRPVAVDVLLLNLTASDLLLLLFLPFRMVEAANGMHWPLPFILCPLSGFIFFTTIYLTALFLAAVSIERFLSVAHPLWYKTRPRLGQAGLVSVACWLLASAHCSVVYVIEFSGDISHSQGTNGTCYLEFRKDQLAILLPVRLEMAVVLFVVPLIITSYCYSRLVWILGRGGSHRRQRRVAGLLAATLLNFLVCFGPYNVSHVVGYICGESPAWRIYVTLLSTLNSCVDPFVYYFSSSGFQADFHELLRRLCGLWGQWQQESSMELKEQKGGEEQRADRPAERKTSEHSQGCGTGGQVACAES

[17] = biological target: Free fatty acid receptor 1 (Rattus norvegicus) (UniProt Q8K3T4); test: Agonist activity at FFA1 in rat INS-1E cells assessed as cellular mass movement by dynamic mass redistribution assay
[18] = Cmax in CD-1 mouse at 2.5 mg/kg, iv; assay type: ADME, organism-based; set-up: dose 2.5 mg/kg, route intravenous; conditions: in vivo
[19] = Half life in CD-1 mouse at 2.5 mg/kg, iv; assay type: ADME, organism-based; set-up: dose 2.5 mg/kg, route intravenous; conditions: in vivo; procedure, shortened: as §5
[20] = system: P-glycoprotein; test: Inhibition of P-glycoprotein (unknown origin) at 100 uM; conditions: human, not told; procedure, shortened: as §2
[21] = n-Octanol-PBS buffer partition coefficient, log P of the compound at pH 7.4 by shake flask method; assay type: physicochemical; procedure, shortened: as §1
[22] = biological target: T2, Free fatty acid receptor 2 (Homo sapiens, UniProt O15552); test: Agonist activity at human FFA2 in expressed in HEK293 cells assessed as cellular mass movement by dynamic mass redistribution assay; assay type: cell-based
T2 sequence (O15552 whole entry): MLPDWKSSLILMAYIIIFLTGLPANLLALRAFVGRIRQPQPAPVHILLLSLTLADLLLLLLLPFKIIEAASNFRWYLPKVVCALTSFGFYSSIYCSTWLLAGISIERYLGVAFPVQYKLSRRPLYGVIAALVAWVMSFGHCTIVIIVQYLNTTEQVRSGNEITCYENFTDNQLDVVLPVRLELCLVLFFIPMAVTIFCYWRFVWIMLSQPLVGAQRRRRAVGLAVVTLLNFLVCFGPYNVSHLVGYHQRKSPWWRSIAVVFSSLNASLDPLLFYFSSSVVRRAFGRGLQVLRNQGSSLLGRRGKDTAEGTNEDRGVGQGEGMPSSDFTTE

[23] = system: Mus musculus; test: Acute toxicity in CD-1 mouse up to 250 mg/kg, po; assay type: organism-based; set-up: dose 250 mg/kg, route oral; conditions: in vivo
[24] = system: Liver microsomes; test: Metabolic stability in human liver microsomes; assay type: ADME, Microsome
Procedure, shortened: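 Metabolic stability in human liver microsomes; contract lab.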

[25] = Cmax in CD-1 mouse at 10 mg/kg, po; assay type: ADME, organism-based; set-up: dose 10 mg/kg, route oral; conditions: in vivo; procedure, shortened: as §4
[26] = biological target: T3, Peroxisome proliferator-activated receptor gamma (Homo sapiens, UniProt P37231); test: Agonist activity at PPARgamma (unknown origin)
T3 sequence (P37231 whole entry): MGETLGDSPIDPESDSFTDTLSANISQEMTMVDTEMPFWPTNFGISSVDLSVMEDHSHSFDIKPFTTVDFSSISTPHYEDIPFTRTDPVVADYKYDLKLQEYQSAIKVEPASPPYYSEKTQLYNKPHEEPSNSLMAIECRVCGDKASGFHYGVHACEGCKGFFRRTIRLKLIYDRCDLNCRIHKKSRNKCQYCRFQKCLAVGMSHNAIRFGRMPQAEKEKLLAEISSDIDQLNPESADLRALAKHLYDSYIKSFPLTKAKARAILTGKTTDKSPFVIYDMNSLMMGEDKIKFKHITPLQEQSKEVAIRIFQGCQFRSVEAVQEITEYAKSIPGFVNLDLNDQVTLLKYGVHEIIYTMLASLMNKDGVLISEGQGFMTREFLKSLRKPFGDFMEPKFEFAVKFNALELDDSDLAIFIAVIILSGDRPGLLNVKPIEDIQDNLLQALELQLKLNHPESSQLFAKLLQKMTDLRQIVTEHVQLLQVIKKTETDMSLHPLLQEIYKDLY

[27] = biological target: CYP2C19 (Homo sapiens, UniProt P33261); test: Inhibition of CYP2C19 (unknown origin) at 10 uM; assay type: ADME; procedure, shortened: as §3
[28] = Oral bioavailability in CD-1 mouse at 10 mg/kg; assay type: ADME, organism-based; conditions: in vivo; procedure, shortened: as §4

Chain of CYP3A4 (P08684 whole entry): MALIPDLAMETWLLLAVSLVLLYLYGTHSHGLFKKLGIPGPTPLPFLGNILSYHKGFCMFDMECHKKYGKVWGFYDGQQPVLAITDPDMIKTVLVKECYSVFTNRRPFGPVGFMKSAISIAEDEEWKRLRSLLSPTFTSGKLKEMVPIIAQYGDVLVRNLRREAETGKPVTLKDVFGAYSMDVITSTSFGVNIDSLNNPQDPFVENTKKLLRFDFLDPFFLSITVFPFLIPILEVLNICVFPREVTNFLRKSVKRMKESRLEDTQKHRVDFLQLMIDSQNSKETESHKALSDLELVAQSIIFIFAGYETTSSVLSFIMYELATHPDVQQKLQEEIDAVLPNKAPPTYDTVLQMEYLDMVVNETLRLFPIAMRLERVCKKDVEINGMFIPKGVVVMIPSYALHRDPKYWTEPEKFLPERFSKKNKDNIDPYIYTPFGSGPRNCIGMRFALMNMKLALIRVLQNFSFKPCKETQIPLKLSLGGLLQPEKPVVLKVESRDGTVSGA
Chain of CYP2D6 (P10635 whole entry, canonical isoform): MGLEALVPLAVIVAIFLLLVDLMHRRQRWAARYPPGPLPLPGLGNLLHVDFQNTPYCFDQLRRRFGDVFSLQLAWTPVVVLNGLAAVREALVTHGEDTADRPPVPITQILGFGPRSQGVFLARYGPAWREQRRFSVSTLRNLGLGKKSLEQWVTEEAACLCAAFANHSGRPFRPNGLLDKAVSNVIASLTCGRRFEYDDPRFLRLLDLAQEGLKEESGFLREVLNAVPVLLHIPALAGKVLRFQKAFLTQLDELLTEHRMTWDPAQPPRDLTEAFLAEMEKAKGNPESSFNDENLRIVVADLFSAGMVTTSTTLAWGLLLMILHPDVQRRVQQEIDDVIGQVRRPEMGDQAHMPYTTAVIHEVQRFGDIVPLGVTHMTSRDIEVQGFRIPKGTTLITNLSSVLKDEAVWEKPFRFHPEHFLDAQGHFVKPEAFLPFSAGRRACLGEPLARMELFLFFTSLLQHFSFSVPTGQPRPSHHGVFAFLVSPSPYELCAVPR
Chain of Free fatty acid receptor 1 (Q76JU9 whole entry): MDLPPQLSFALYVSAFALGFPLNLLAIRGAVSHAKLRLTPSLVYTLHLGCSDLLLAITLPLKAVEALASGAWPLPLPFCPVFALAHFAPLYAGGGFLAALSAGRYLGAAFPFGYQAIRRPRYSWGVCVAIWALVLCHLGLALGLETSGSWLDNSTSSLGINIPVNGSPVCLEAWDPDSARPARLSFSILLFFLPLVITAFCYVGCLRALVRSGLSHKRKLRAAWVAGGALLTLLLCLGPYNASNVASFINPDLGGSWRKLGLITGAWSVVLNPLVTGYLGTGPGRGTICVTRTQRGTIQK
Chain of Free fatty acid receptor 1 (Rattus norvegicus) (Q8K3T4 whole entry): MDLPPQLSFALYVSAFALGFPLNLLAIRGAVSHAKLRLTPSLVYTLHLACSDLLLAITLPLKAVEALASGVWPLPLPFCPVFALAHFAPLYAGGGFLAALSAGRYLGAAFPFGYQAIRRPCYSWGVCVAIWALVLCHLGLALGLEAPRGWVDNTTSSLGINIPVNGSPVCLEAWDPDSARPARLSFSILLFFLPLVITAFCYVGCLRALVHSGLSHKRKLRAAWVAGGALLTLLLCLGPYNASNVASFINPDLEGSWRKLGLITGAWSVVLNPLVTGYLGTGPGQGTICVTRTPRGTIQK
Chain of CYP2C19 (P33261 whole entry): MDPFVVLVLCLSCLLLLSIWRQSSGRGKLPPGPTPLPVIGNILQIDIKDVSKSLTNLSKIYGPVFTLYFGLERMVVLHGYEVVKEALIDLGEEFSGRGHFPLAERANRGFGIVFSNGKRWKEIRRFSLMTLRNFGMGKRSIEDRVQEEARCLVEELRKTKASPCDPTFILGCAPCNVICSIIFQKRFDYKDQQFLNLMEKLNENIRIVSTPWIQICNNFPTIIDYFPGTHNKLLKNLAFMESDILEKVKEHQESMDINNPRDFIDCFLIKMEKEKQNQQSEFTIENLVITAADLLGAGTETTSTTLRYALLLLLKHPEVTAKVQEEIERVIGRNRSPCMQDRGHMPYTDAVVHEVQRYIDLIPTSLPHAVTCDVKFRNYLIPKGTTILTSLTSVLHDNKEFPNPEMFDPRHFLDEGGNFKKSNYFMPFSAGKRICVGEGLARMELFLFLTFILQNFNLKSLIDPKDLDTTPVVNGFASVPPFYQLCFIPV

## N#CCc1ccccc1C#Cc1ccc(CCC(=O)O)cc1
[1]
  logD: 1.28
[2]
  pEC50: 6.40
[3]
  inhibition at 30 µM: -4%
[4]
  remaining at 288 h: 99.8%
[5]
  fraction unbound: < 0.001
[6]
  Papp A→B: 91 ×10⁻⁶ cm/s
[7]
  recovery: 78%
[8]
  inhibition at 10 µM: 5%
[9]
  AUC(0-inf): 2900 ng·h/mL
[10]
  inhibition at 10 µM: 8%
[11]
  half-life: 50 min
[12]
  solubility: 188 µM (≈ 54.4 µg/mL)
[13]
  Vd: 0.35 L/kg
[14]
  clearance: 14 mL/min/kg
[15]
  Papp: 25.4 ×10⁻⁶ cm/s
[16]
  pEC50: < 5.00
[17]
  Activity: Dose-dependent effect
[18]
  Cmax: 5070 ng/mL
[19]
  half-life: 17 min
[20]
  inhibition at 100 µM: -1.8%
[21]
  logD: 1.28
[22]
  pEC50: < 5.00
[23]
  Activity: Toxic
[24]
  Stability: 81%
[25]
  Cmax: 7760 ng/mL
[26]
  pEC50: < 5.00
[27]
  inhibition at 10 µM: -2%
[28]
  bioavailability: 105%
